Experiment [1] deals with Rattus norvegicus. Description: Effect of locomotor activity in reserpine pretreated rats at the dose of 50.0uM/Kg, sc ip after count of 30 minute. The format is functional. An outline of the steps:
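Rats given reserpine 5 mg/kg sc 18 h beforehand, then test drug sc immediately before the session. Photocell motility counts accumulated over 30 min, mean ± SEM, n = 3-4. In one arm haloperidol 0.3 mg/kg sc was given 30 min before drug. ANOVA with Fisher's test against controls.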

For experiment [2], the system named is Rattus norvegicus. The experiment can be described thus: In vivo effect of 5-HTP accumulation in nonpretreated rat cortex at the dose of 50 umol/kg, sc. The format is functional. In short, it runs like this: (§1)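 Untreated rats given test drug 50 μmol/kg sc 65 min before death, and NSD 1015 (decarboxylase inhibitor) 100 mg/kg ip 30 min before death. DOPA and 5-HTP in limbic, striatal and cortical regions measured by HPLC with electrochemical detection. Values are % of saline controls, mean ± SEM, n = 4. ANOVA with Fisher's test.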

Experiment [3] relates to Rattus norvegicus. The experiment can be described thus: In vivo effect of DOPA accumulation in nonpretreated rat limbic system at the dose of 50 umol/kg, sc ip. The format is functional. In short, it runs like this: as §1
Experiment [4] relates to Rattus norvegicus. Description: In vivo effect of DOPA accumulation in nonpretreated rat cortex at the dose of 50 umol/kg, sc ip. The format is functional. In short, it runs like this:
as §1

Experiment [5] has as its target T1, D(2) dopamine receptor (Bos taurus, UniProt P20288). Description: Binding affinity of [3H]spiroperidol to striatal Dopamine receptor D2 binding sites. In short, it runs like this:
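Calf striatal membranes, 1.5–2 mg/tube. Competition with [3H]spiroperidol (100 μL of 10 nM added to 1 mL) in Tris-HCl buffer with EDTA, NaCl, KCl, CaCl2, MgCl2, pH 7.2, run in triplicate. Incubated 40 min at 37 °C. Nonspecific binding with 1 μM (+)-butaclamol. GF/B filtration, scintillation counting; pIC50 as mean ± SEM.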

Experiment [6] concerns Rattus norvegicus. The experiment can be described thus: In vivo effect of 5-HTP accumulation in nonpretreated rat limbic system at the dose of 50 umol/kg, sc. The format is functional. In short, it runs like this:
as §1

The target in experiment [7] is T1, D(2) dopamine receptor. The experiment can be described thus: Binding affinity of [3H]NPA to striatal Dopamine receptor D2. An outline of the steps: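 Calf striatal membranes (homogenised in Tris salt buffer pH 7.4, preincubated 30 min at 35 °C, washed), 1.5–2 mg/tube. Competition with [3H]NPA (100 μL of 5 nM added to 1 mL) in 50 mM Tris-HCl, 1 mM EDTA, 4 mM MgCl2, 0.01% ascorbic acid, pH 7.2. Incubated 45 min at 25 °C. Nonspecific binding with 1 μM (+)-butaclamol. Filtration, scintillation counting; pIC50 as mean ± SEM.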

For experiment [8], the system named is Rattus norvegicus. The experiment can be described thus: Effect of locomotor activity in nonpretreated rats at the dose of 50.0uM/Kg, sc. The format is functional. In short, it runs like this: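 Untreated rats given test drug sc 5 min before the session. Photocell motility boxes recorded accumulated counts over 30 min, with gross behaviour observed. Activity expressed as % of saline controls, mean ± SEM. ANOVA with Fisher's test.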

Experiment [9] relates to Rattus norvegicus. The experiment can be described thus: In vivo effect of DOPA accumulation in nonpretreated rat striatum at the dose of 50 umol/kg, sc ip. It is filed as functional. An outline of the steps:
as §1

The subject of experiment [10] is Rattus norvegicus. Description: In vivo effect of 5-HTP accumulation in nonpretreated rat striatum at the dose of 50 umol/kg, sc. The format is functional. In short, it runs like this:
as §1

Experiment [11] has as its system Rattus norvegicus. The experiment can be described thus: Effect of locomotor activity in reserpine pretreated rats at the dose of 25.0uM/Kg, sc ip after count of 30 minute. The format is functional. In short, it runs like this: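 Reserpine 5 mg/kg sc given 18 h before; test drug sc immediately before session; haloperidol 0.3 mg/kg sc injected 30 min before test drug. Photocell motility boxes, accumulated counts over 30 min, with gross behaviour observed through mirror; mean ± SEM, n = 3-4; Anova with Fischer's test versus saline controls. Injection volume 5 mL/kg, near-neutral pH.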

Results on 2 compounds are retold here after ChEMBL document CHEMBL1124995, “Synthesis and pharmacology of the enantiomers of cis-7-hydroxy-3-methyl-2-(dipropylamino)tetralin” (J Med Chem, 1990).

T1 sequence (P20288 whole entry): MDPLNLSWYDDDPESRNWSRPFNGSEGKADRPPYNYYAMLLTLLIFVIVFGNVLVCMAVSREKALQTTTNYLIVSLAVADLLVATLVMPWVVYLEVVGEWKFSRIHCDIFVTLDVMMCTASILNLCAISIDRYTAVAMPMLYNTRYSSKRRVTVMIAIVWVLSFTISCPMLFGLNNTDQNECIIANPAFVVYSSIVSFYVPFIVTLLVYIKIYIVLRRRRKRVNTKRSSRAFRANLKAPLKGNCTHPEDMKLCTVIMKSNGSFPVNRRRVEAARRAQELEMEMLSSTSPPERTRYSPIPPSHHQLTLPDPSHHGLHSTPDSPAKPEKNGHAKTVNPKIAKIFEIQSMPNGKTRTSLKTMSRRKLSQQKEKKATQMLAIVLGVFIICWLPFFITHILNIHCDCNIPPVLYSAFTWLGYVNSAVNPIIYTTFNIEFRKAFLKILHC

In general, IC50 refers to the concentration needed to halve the response being measured. A higher IC50 goes with a need for much substance. As to `CCCN(CCC)[C@@H]1Cc2cc(O)ccc2C[C@H]1C` (racemic), the Activity was found to be 331 µM/kg with Rattus norvegicus [1] and 147 µM/kg with Rattus norvegicus [8]. The Control came to 147% with Rattus norvegicus [2]; 146% in the experiment with Rattus norvegicus [3]; 217% in the experiment with Rattus norvegicus [4]; 136% in the experiment with Rattus norvegicus [6]; 247% in the experiment on Rattus norvegicus [9]; 117% in the experiment with Rattus norvegicus [10]. In addition, the values for the concentration for half-maximal inhibition (IC50) on D(2) dopamine receptor [5] and at D(2) dopamine receptor [7] were 26.9 µM and 1.02 µM, respectively.
For the compound `O=C(CCCN1CCC(O)(c2ccc(Cl)cc2)CC1)c1ccc(F)cc1` [HALOPERIDOL], the Activity in the experiment on Rattus norvegicus [11] was found to be 573 counts/30 min.
